Experiments:
Rattus norvegicus [1] = assay: Dose inducing catalepsy in rats after oral administration; type: functional
Method in brief: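 Oral dose of compound or vehicle; rats tested 120 and 180 min later with forepaws on a horizontal bar (9 mm diameter, 10 cm high). Latency to climb down recorded, 90 s maximum, score averaged over two trials; 20 s mean immobility was the catalepsy criterion. ED20s dose extrapolated by linear regression.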

[2] = target: T1, Adrenergic receptor alpha-1 (Rattus norvegicus, UniProt P15823+P23944+P43140); assay: Displacement of [3H]prazosin from rat brain Alpha-1 adrenergic receptor
T1 sequence (P15823 whole entry): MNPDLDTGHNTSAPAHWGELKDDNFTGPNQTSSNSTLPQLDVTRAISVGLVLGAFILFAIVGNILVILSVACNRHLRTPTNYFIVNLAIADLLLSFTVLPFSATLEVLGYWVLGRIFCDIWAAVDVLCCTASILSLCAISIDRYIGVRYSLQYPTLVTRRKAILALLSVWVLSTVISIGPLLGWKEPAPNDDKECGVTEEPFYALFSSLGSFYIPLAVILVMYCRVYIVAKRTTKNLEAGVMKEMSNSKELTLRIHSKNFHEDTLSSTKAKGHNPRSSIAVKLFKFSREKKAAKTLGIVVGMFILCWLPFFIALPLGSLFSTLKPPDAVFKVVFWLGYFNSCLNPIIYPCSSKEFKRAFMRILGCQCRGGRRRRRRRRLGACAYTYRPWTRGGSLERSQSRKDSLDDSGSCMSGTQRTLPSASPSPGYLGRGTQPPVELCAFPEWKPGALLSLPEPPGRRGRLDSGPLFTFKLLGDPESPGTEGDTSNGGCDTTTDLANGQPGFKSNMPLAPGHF
T1 sequence (P23944 whole entry): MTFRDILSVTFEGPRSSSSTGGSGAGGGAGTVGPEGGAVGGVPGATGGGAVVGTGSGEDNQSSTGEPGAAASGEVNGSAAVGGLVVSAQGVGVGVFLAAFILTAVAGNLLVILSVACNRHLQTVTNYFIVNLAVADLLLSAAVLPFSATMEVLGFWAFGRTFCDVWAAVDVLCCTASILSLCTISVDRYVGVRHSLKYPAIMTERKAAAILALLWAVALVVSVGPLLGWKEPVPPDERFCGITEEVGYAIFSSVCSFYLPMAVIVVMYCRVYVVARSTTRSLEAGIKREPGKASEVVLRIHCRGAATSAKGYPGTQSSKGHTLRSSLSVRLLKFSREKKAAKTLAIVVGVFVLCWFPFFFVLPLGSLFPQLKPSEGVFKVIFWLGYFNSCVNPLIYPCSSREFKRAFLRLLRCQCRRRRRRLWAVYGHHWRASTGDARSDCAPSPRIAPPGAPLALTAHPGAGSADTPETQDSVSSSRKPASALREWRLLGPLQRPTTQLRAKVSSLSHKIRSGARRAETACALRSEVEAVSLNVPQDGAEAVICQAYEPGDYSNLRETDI
T1 sequence (P43140 whole entry): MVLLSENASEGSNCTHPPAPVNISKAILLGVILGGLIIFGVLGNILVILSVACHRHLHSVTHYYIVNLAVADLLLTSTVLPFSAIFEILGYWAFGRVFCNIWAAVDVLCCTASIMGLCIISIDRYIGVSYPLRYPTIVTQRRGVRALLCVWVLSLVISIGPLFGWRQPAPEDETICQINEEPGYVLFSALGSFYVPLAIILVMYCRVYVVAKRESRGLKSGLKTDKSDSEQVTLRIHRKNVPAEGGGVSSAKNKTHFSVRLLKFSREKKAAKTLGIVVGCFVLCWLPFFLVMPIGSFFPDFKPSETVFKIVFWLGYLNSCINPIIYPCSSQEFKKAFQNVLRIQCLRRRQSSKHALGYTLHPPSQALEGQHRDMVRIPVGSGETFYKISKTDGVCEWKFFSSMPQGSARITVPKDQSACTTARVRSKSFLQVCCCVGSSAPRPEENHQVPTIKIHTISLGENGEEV

Rattus norvegicus [3] = assay: Dose (administered orally) inhibiting amphetamine-induced locomotor behavior in rats; type: functional; conditions: po
Rattus norvegicus [4] = assay: Dose (administered orally) inhibiting apomorphine-induced stereotypy in rats; type: functional; conditions: po
Method in brief: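 Rats dosed orally with vehicle or compound and observed in clear cages; apomorphine HCl 0.75 mg/kg sc given 3 h later. Stereotypy rated blind on a 0–4 scale starting 10 min after apomorphine, every 10 min, five ratings in all.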

[5] = target: T1, Adrenergic receptor alpha-1; assay: Displacement of [3H]prazosin from Alpha-1 adrenergic receptor in rat brain; type: tissue-based
Rattus norvegicus [6] = assay: Dose inhibiting conditioned avoidance response in rats after oral administration; type: functional
Method in brief: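 Each test day, 30 predrug avoidance trials in the morning; in the afternoon, oral compound or vehicle, then 30 more trials starting 120 min later. Predrug and postdrug avoidances compared by repeated-measures ANOVA with Newman-Keuls test; ID50 from linear regression of dose-response data.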

Rattus norvegicus [7] = assay: Dose (administered orally) inhibiting spontaneous locomotor behavior in rats; type: functional; conditions: po
Method in brief: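 At the start of the 12 h dark cycle, rats were dosed orally with vehicle or compound and placed at once in unfamiliar activity chambers. Horizontal locomotion recorded over 4 h.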

In the case of O=C1Nc2ccc(CCN3CCN(c4nsc5ccccc45)CC3)cc2C12CCCC2, the ED50 (Rattus norvegicus [1]) is reported as 32 mg/kg, the “Log Ki” value [2] is reported as -8.29 and the ED50 (Rattus norvegicus [3]) is reported as 5.8 mg/kg. The ED50 (Rattus norvegicus [4]) was 9 mg/kg and the Ki [5] was 5.1 nM.

With CN1CCN(C2=Nc3cc(Cl)ccc3Nc3ccccc32)CC1 [CLOZAPINE] the ED50 (Rattus norvegicus [1]) was > 32 mg/kg, the ED50 (Rattus norvegicus [6]) was > 17.8 mg/kg and the ED50 (Rattus norvegicus [3]) was 12.8 mg/kg. For the same compound, the ED50 (Rattus norvegicus [4]) was > 32 mg/kg and the ED50 (Rattus norvegicus [7]) was 8.18 mg/kg.

In the case of O=C1Cc2cc(CCN3CCN(c4nsc5ccccc45)CC3)c(F)cc2N1, the ED50 (Rattus norvegicus [1]) is reported as 17.8 mg/kg, the “Log Ki” value [2] is reported as -8.19 and the ED50 (Rattus norvegicus [6]) is reported as 9 mg/kg. The ED50 (Rattus norvegicus [3]) was 1 mg/kg, the ED50 (Rattus norvegicus [4]) was 9.1 mg/kg and the ED50 (Rattus norvegicus [7]) was 3.1 mg/kg. It also gave a Ki [5] of 6.5 nM.

In the case of Oc1nc2ccc(CCN3CCN(c4nsc5ccccc45)CC3)cc2o1, the ED50 (Rattus norvegicus [1]) is reported as > 32 mg/kg, the “Log Ki” value [2] is reported as -8.38 and the ED50 (Rattus norvegicus [6]) is reported as 17.8 mg/kg. It also gave an ED50 (Rattus norvegicus [3]) of 4.2 mg/kg, an ED50 (Rattus norvegicus [4]) of 21.6 mg/kg and an ED50 (Rattus norvegicus [7]) of 9.8 mg/kg. It also gave a Ki [5] of 4.2 nM.

For Oc1nc2ccc(CCN3CCN(c4nsc5ccccc45)CC3)cc2s1, the ED50 (Rattus norvegicus [1]) was > 56 mg/kg, the “Log Ki” value [2] was -8.63 and the ED50 (Rattus norvegicus [6]) was 12.3 mg/kg. For the same compound, the ED50 (Rattus norvegicus [3]) was 2.7 mg/kg, the ED50 (Rattus norvegicus [4]) was 23.8 mg/kg and the ED50 (Rattus norvegicus [7]) was 2.7 mg/kg. The Ki [5] was 2.3 nM.

CCN1C(=O)Cc2cc(CCN3CCN(c4nsc5ccccc45)CC3)ccc21 was tested, and the ED50 (Rattus norvegicus [1]) was 10 mg/kg, the “Log Ki” value [2] was -8.35 and the ED50 (Rattus norvegicus [6]) was 1.8 mg/kg. For the same compound, the ED50 (Rattus norvegicus [3]) was 1.1 mg/kg, the ED50 (Rattus norvegicus [4]) was 4.7 mg/kg and the ED50 (Rattus norvegicus [7]) was 2.1 mg/kg. The Ki [5] was 4.5 nM.

With CC1(C)C(=O)Nc2ccc(CCN3CCN(c4nsc5ccccc45)CC3)cc21 the ED50 (Rattus norvegicus [1]) was 17.8 mg/kg, the “Log Ki” value [2] was -8.68 and the ED50 (Rattus norvegicus [6]) was 2.6 mg/kg. For the same compound, the ED50 (Rattus norvegicus [3]) was 2.3 mg/kg, the ED50 (Rattus norvegicus [4]) was 10 mg/kg and the ED50 (Rattus norvegicus [7]) was 10.7 mg/kg. It also gave a Ki [5] of 2.1 nM.

For O=C(CCCN1CCC(O)(c2ccc(Cl)cc2)CC1)c1ccc(F)cc1 [HALOPERIDOL], the ED50 (Rattus norvegicus [1]) was 0.79 mg/kg, the ED50 (Rattus norvegicus [6]) was 0.93 mg/kg and the ED50 (Rattus norvegicus [3]) was 0.14 mg/kg. It also gave an ED50 (Rattus norvegicus [4]) of 0.25 mg/kg and an ED50 (Rattus norvegicus [7]) of 0.68 mg/kg.

O=C1CC2(CCCC2)CC(=O)N1CCCCN1CCN(c2nsc3ccccc23)CC1 [TIOSPIRONE] was tested, and the ED50 (Rattus norvegicus [1]) was 20.1 mg/kg, the “Log Ki” value [2] was -8.83 and the ED50 (Rattus norvegicus [6]) was 11.7 mg/kg. It also gave an ED50 (Rattus norvegicus [3]) of 4.8 mg/kg, an ED50 (Rattus norvegicus [4]) of 18.8 mg/kg and an ED50 (Rattus norvegicus [7]) of 15.5 mg/kg. For the same compound, the Ki [5] was 1.5 nM.

With O=C1Cc2cc(CCN3CCN(c4nsc5ccccc45)CC3)ccc2N1 the ED50 (Rattus norvegicus [1]) was 18.8 mg/kg, the “Log Ki” value [2] was -8.52 and the ED50 (Rattus norvegicus [6]) was 6.7 mg/kg. It also gave an ED50 (Rattus norvegicus [3]) of 1.4 mg/kg, an ED50 (Rattus norvegicus [4]) of 8.4 mg/kg and an ED50 (Rattus norvegicus [7]) of 8.5 mg/kg. It also gave a Ki [5] of 3 nM.

In the case of Cc1nc2n(c(=O)c1CCN1CCC(c3noc4cc(F)ccc34)CC1)CCCC2 [RISPERIDONE], the ED50 (Rattus norvegicus [1]) is reported as 5.7 mg/kg, the ED50 (Rattus norvegicus [6]) is reported as 1.6 mg/kg and the ED50 (Rattus norvegicus [3]) is reported as 0.44 mg/kg. It also gave an ED50 (Rattus norvegicus [4]) of 1.8 mg/kg and an ED50 (Rattus norvegicus [7]) of 1.2 mg/kg.

With O=C1Cc2cc(CCN3CCN(c4nsc5ccccc45)CC3)c(Cl)cc2N1 [ZIPRASIDONE] the ED50 (Rattus norvegicus [1]) was 12.1 mg/kg, the “Log Ki” value [2] was -7.98 and the ED50 (Rattus norvegicus [6]) was 2.6 mg/kg. For the same compound, the ED50 (Rattus norvegicus [3]) was 1.5 mg/kg, the ED50 (Rattus norvegicus [4]) was 2.4 mg/kg and the ED50 (Rattus norvegicus [7]) was 8.9 mg/kg. It also gave a Ki [5] of 11 nM.
